Laboratory results as given in publication PMC7978421 (Science Advances, 2021).

Legend:
ASF1 = settings: cited from earlier work
15N hASF1A(1-156) = 15N hASF1A(1-156) (Homo sapiens, UniProt Q9Y294); assay: NMR 1H-15N SOFAST HMQC titration of 15N-hASF1A; format: binding
Outline: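 Uniformly 15N-labelled hASF1A(1-156) (M9, 15NH4Cl) at 40 μM in 50 mM tris-HCl pH 7.5, 0.1 mM EDTA, DSS, NaN3, protease inhibitors, 10% D2O. Spectra at 293 or 298 K, 600 MHz, with stepwise test compound additions. Δδ = √(ΔHN² + (0.17ΔN)²), normalised to saturation maximum. Kd fitted against total compound concentration for nine residues shifting >0.07 ppm; mean ± SD reported.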

hASF1A(1-156) = hASF1A(1-156) (Homo sapiens, UniProt Q9Y294); assay: Isothermal titration calorimetry; format: binding
[1] = VP-ITC, 20°C, 50 mM tris-HCl pH 7.5, at least duplicate

Chain of hASF1A(1-156) (Q9Y294 1-156): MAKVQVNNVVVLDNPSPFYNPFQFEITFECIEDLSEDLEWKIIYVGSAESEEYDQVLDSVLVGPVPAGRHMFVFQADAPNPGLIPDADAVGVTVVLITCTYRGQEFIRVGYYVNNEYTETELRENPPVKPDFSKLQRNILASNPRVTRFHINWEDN
Chain of 15N hASF1A(1-156) (Q9Y294 1-156): as above

| Kd (15N hASF1A(1-156)) [µM] | Exchange regime upon 15N-ASF1 titration (15N hASF1A(1-156); NMR titration, chemical shift variation of hASF1A residues) | Kd (hASF1A(1-156)) [µM] | Affinities times lower than the P1 to P4 peptide series (hASF1A(1-156); ITC) [times] | N (ITC stoichiometry) (hASF1A(1-156); [1]) | ΔH (hASF1A(1-156); [1]) [kcal/mol] | −TΔS (hASF1A(1-156); [1]) [kcal/mol] | Molecule | Affinity for ASF1 (ASF1) |
| --- | --- | --- | --- | --- | --- | --- | --- | --- |
|  |  |  |  |  |  |  | ASTEEKWARLARRIAGAGGVTLDGFG [ip4] | low nanomolar range |
| 4 ± 1 | fast exchange rate | 2.7 ± 0.6 | 10 to 80 | 1.0 ± 0.1 | -2.2 ± 0.1 | -4.8 ± 0.2 | CC[C@H](C)[C@H](NC(=O)[C@H](CCCNC(=N)N)NC(=O)NC[C@H](CCC(N)=O)NC(=O)NC[C@H](CC(C)C)NC(=O)NC[C@H](CCCNC(=N)N)NC(=O)NC[C@H](Cc1ccc2ccccc2c1)NC(=O)[C@H](CCCCN)NC(=O)[C@H](CCC(=O)O)NC(C)=O)C(=O)N[C@@H](C)C(N)=O [C2] |  |
